The list is not random: actives were taken first. Their share in the collection is about 1.9%.
Casp6 inh: inhibitors of human caspase-6; inhibition, % at 12.5 µM; purified caspase-6, Z-VEID-R110 cleavage fluorescence; P55212; actives 0.53% (n = 350,000);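 active = mean inhibition across replicates at least about 35%, with every replicate also reaching that limit, limit read from the data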;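 note: 0% = median of neutral control wells and 100% = no fluorescence left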
Target sequence (P55212 24-179 limits assumed): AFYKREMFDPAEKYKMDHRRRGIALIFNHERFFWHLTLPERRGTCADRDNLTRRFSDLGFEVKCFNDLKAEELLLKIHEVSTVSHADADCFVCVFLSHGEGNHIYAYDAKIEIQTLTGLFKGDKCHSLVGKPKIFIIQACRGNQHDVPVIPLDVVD
Target sequence (P55212 194-293 limits assumed): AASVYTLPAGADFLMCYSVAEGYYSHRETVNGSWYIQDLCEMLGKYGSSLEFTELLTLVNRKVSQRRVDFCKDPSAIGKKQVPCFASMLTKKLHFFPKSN
NSD2 HMT inh: inhibitors of human histone methyltransferase NSD2. O96028. NSD2 peptide methylation, AlphaScreen, 120 min. inhibition, % at 12.5 µM. actives 0.54% (n = 310,000). AID 743445; in the data active = inhibition above about 50%
LEDGF integ inh: blocks HIV-1 LEDGF/p75-dependent DNA integration. actives 0.64% (n = 370,000). TR-FRET IN-LEDGF/p75 DNA integration, Eu/Cy5. inhibition, % at 3.7 µM;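 active = inhibition above the screen-wide mean plus 3 SD, cut at about 13% in these data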;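 note: signal is the Cy5 over europium emission ratio at 671 and 618 nm; 0% = plate median of compound wells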
UHRF1 binding: blocks human UHRF1 binding to methylated DNA | Q96T88 | UHRF1 binding to methylated oligo, TR-FRET | actives 0.75% (n = 370,000) | inhibition, % at 4.4 µM | AID 687016; in the data active = inhibition above about 21%;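 note: UHRF1 SRA domain binding a hemimethylated CpG hairpin DNA probe; 0% = median of test compound wells and 100% = reference inhibitor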
MBD2 inh: inhibitors of human MBD2 binding to methylated oligonucleotide. Q9UBB5. TR-FRET. inhibition, % at 4.4 µM. actives 0.31% (n = 370,000); in the data active = inhibition above about 13%
TDP2 inh: TDP2 (human) inhibition, absorbance primary screen; O95551; inhibition, % at 12.8 µM; actives 0.34% (n = 370,000); recombinant TDP2, T5PNP hydrolysis, p-nitrophenol absorbance 415 nm;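 active = inhibition above the mean of all tested compounds plus 3 SD, set per campaign, cut at about 25% in these data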;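 note: 0% = DMSO with enzyme and 100% = buffer with substrate but no TDP2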
Target sequence (O95551 whole entry, looked up): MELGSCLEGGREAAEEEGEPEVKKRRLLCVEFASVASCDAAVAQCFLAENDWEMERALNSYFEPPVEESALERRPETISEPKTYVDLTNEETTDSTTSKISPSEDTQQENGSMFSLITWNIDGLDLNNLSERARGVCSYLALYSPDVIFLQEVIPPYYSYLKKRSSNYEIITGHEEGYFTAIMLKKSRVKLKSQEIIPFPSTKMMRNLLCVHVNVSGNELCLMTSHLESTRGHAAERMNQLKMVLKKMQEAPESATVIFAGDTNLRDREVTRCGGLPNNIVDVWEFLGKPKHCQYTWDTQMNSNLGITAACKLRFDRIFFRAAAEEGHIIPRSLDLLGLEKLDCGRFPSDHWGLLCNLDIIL
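Evaluation: % inhibition relative to enzyme-containing and enzyme-free wells. Material: recombinant human TDP2. Benchmarks: enzyme-free and DMSO wells. Timing: enzyme reaction with compound for 2 h at 37 °C. Compound dosing: 12.8 µM only. Measured by: p-Nitrophenol epi absorbance. Reagent: T5PNP substrate at 5 mM, a TopII-DNA adduct mimic. Replication: single well per compound.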
Starred values were filed as active, the others as inactive; . = no result given.

SMILES	Casp6 inh	NSD2 HMT inh	LEDGF integ inh	UHRF1 binding	MBD2 inh	TDP2 inh
O=C1C(Cl)=C(Nc2ccccc2)C(=O)c2ccccc21	5	0	8	-1	-5	-5
CO[C@H]1CN(C)C(=O)c2ccc(NS(=O)(=O)CC(F)(F)F)cc2OC[C@@H](C)N(Cc2nccs2)C[C@@H]1C	-3	.	.	.	.	.
CC(=O)NC[C@H]1[C@H](c2ccc(-c3ccccc3F)cc2)[C@H](CO)N1C(=O)C1CC1	0	.	.	.	.	.
COc1cnc(-c2ccccc2)nc1Sc1ccccc1	-3	1	-1	5	2	-8
CO[C@@H]1CC[C@H]2CCN(C)C(=O)C[C@H](c3ccccc3)CN(C)C(=O)c3cc(C#N)ccc3OC[C@H]1O2	-1	.	.	.	.	.
O=C(NC1CCCC1)c1ccccc1OCc1ccccc1	-1	-5	2	39*	0	-6
O=C(CCNC(=O)c1ccc(Br)cc1)NCCCN1CCOCC1	0	-1	-2	23*	6	5
CC(C)NC(=O)Nc1ccc2c(c1)C(=O)N([C@H](C)CO)C[C@H](C)[C@@H](CN(C)Cc1ccccc1)OCCCC[C@H](C)O2	0	.	.	.	.	.
O=C(COc1ccc(F)cc1)Nc1nnc(S(=O)(=O)N2CCCC2)s1	-1	.	-5	37*	0	-5
Cc1ccc(NC(=O)C2Cc3ccccc3O/C2=N\O)cc1C (stereo not drawn)	-1	2	4	21*	3	7
COc1ccc(-c2nc(=S)c3c(n2Cc2cccnc2)CC(C)(C)OC3)cc1	0	-6	0	24*	10	8
CCOC(=O)/C(C#N)=C/Nc1ccccc1NS(=O)(=O)c1cccc(C(C)=O)c1	38*	0	-8	0	4	-1
O=C(NCCN1CCOCC1)c1ccc([N+](=O)[O-])cc1[N+](=O)[O-]	.	.	0	0	7	6
[O-][n+]1c2ccccc2[n+]([O-])c2cc(O)ccc21	68*	20	3	-7	-6	-5
C=C(C)C(=O)Nc1cccc(C2=NOC3(C2)C[C@H](C(N)=O)N(C(=O)c2ccccc2)C3)c1 (stereo partly drawn)	31	.	1	26*	9	-7
COc1ccc(S(=O)(=O)N2CCCCCC2)cc1NC(C)C(=O)Nc1ccc(NC(C)=O)cc1 (stereo not drawn)	-4	0	2	33*	-4	1
Cc1cc(C)cc(NC(=O)Cn2c(-c3ccccc3Cl)nc3ccccc32)c1	.	10	-1	22*	4	16
CCC1CCCCN1CCNC(=O)CCS(=O)(=O)c1ccc(Br)cc1 (stereo not drawn)	.	6	1	25*	6	-12
Cc1ccc(-n2c(-c3nn(C)cc3Cl)n[nH]c2=S)cc1	.	-2	1	21*	3	-8
Nc1cccnc1Oc1ccc(F)cc1F	46*	-4	2	-6	-4	-5
CCCN1C[C@H](C)[C@H](OC)CN(C)C(=O)c2cc(NC(=O)C3CCOCC3)ccc2OC[C@H]1C	1	.	.	.	.	.
O=C1CCc2cc(Br)ccc2O1	45*	.	7	-1	2	1
Brc1ccc(-c2cnc(-c3cccs3)o2)cc1	.	-8	3	21*	7	10
O=c1[nH]c2cc3c(cc2cc1CN(Cc1ccccc1)Cc1nnnn1Cc1ccco1)OCCO3	.	22	16*	1	-1	-5
CC1(C)NC(=O)N(CCOCCOc2ccccc2)C1=O	-1	-6	-1	2	-1	-1
SMILES	Casp6 inh	NSD2 HMT inh	LEDGF integ inh	UHRF1 binding	MBD2 inh	TDP2 inh
CCOCCCNC(=S)N1CCN(CC)CC1	1	5	1	-2	0	-5
CCC(=O)N1[C@H](CO)[C@@H](c2ccccc2)C12CN(C(=O)Nc1cccc(OC)c1)C2	1	.	.	.	.	.
O=C(O)CCc1ccc(S(=O)(=O)Nc2cc(C(F)(F)F)ccc2N2CCCC2)cc1	67*	2	4	6	-3	5
O=C(CSc1ccsc1[N+](=O)[O-])Nc1cc(F)ccc1F	36*	7	6	14	2	18
COCCNC(=O)C[C@H]1CC[C@@H]2[C@@H](COc3ccc(NC(=O)COC)cc3C(=O)N2C)O1	4	.	.	.	.	.
O=C(CCl)Oc1ccc2occ(C(=O)c3cccs3)c2c1	.	.	12	29*	13	23
CCCc1nc2ccc(Br)cn2c1Cc1ccccc1	3	.	4	23*	4	-5
Cc1occc1-c1nnc(SCC(=O)Nc2nc(-c3ccccc3)cs2)o1	-4	2	0	-3	-3	9
CC(C)(C)S(=O)N1Cc2cc(C(=O)O)nc(-c3cccc(-c4cc5ccccc5o4)c3)c2[C@H]1CCO (stereo partly drawn)	36*	.	2	6	3	0
CN(C)C(=O)c1ccc(-c2ccc([C@H]3[C@@H](CO)N4CCCCN(C(=O)C5CCC5)C[C@H]34)cc2)cc1	2	.	.	.	.	.
O=C(C[C@@H]1C[C@H]2c3cc(NS(=O)(=O)c4ccccc4)ccc3O[C@H]2[C@@H](CO)O1)NC1CCCCC1	-5	.	.	.	.	.
O=C(C[C@@H]1C=C[C@@H](NC(=O)C2CCOCC2)[C@H](CO)O1)NCC1CC1	-1	.	.	.	.	.
COc1cc(/C=C2\C(=N)N3N=C(S(C)(=O)=O)SC3=NC2=O)ccc1OCCOc1ccccc1C	40*	5	6	2	7	-5
N#C/C(=C\c1c(N2CCCCCC2)nc2ccccn2c1=O)C(=O)NC1CCS(=O)(=O)C1 (stereo not drawn)	.	2	2	24*	12	8
COC(=O)c1ccc(CN2C(=O)c3ccccc3C2=O)cc1	-1	0	-2	0	-1	9
CS(=O)(=O)N(CC(=O)NC1CCCCCC1)Cc1ccc(Cl)cc1	.	-11	-3	49*	-1	1
O=C(Cn1cc(COc2ccc(C(=O)c3ccccc3)cc2)nn1)c1ccc(O)cc1	15	.	-1	22*	10	-9
O=C(CN1CCCC1)N1c2ccccc2Sc2ccc(C(F)(F)F)cc21	.	4	2	1	3	5
COC1=C(Nc2ccccc2)C(=O)c2ccccc2C1=O	.	75*	6	10	-14	21
COc1ccc(CNC(=O)c2cccc3c2C(=O)N(Cc2cccnc2)C3)cc1	.	0	1	0	0	-2

Source: PubChem
